Reference: paper PMC9989852 (Food and chemical toxicology : an international journal …, 2022)
Where “and” joins values, the source holds several entries; their conditions need not be identical. Equal values may be shown once.

How the values were obtained:
[1] = tested on: liver; experiment: Liver histopathology after 28-day dermal exposure; format: in vivo, B6C3F1 mice; settings: 28 days, mice affected of 5
How it was run: (§1)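 Female B6C3F1 mice (5/group) received 25 μl/ear on the dorsal ear surfaces daily, with acetone as vehicle. Tissues were formalin-fixed about 24 h after the last dose: liver remainder, half spleen, right kidney and half ear pinna. Sections were paraffin-embedded, cut at 5 μm and stained with H&E. A veterinary pathologist read them per STP guideline and graded 1 (minimal) to 5 (severe) by extent.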

[2] = tested on: B6C3F1 mice; experiment: Serum chemistries after 28-day dermal exposure; format: in vivo; settings: 28 days
How it was run: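 Female B6C3F1 mice received daily dorsal ear application (25 μl/ear, acetone vehicle). About 24 h after the last dose, blood was taken by cardiac puncture. Serum was separated by centrifugation and stored at −20 °C. ALKP, BUN, glucose and cholesterol were read on a Catalyst DX analyzer. Data are mean ± SE of 4–5 mice, ANOVA with Dunnett's; ALKP was also tested by linear regression (p < 0.05).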

[3] = tested on: B6C3F1 mice; experiment: Organ weights and body weight after 28-day dermal exposure; format: in vivo; settings: 28 days
[4] = tested on: auricular draining lymph nodes (dLNs); experiment: Draining lymph node phenotyping by flow cytometry after 28-day dermal exposure; format: in vivo, B6C3F1 mice; settings: 28 days
How it was run: (§2)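 Female B6C3F1 mice (5/group) received 25 μl/ear daily to the dorsal ears in acetone. About 24 h after the last dose, tissues went into RPMI: both auricular dLNs, half spleen and one ear pinna. Single-cell suspensions were acquired on an LSR II, with populations gated per supplemental strategy and FMO gating controls. Results are mean ± SE, n=5, by one-way ANOVA.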

[5] = PFAS concentration in serum; format: in vivo, B6C3F1 mice; settings: 1.25%–5%, dermal, 28 days
How it was run: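 Serum came by cardiac puncture about 24 h after the final daily ear dose (25 μl/ear, acetone vehicle; female B6C3F1 mice). Samples underwent solid-phase extraction and LC/MS/MS. Short-chain analytes were quantified as linear isomer only; the legacy comparator was quantified as linear plus branched. Data are mean ± SE of 4–5 mice, one-way ANOVA with Dunnett's vs vehicle.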

[6] = tested on: kidney, spleen; experiment: Kidney and spleen histopathology after 28-day dermal exposure; format: in vivo, B6C3F1 mice; settings: 1.25–5%, 28 days, data not shown
How it was run: as §1

[7] = tested on: ear pinna; experiment: Skin; format: in vivo, B6C3F1 mice; settings: dermal, 28 days
How it was run: (§3)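 Dosing was daily topical to both dorsal ears (25 μl/ear, acetone vehicle) in female B6C3F1 mice. Liver caudate lobe or half ear pinna was stored in RNAlater and homogenized in RLT buffer. RNA was isolated on RNeasy columns with DNase, and 1–2 μg was reverse-transcribed. TaqMan real-time PCR was read as 2−ΔΔCT vs vehicle, normalized to β-actin. Statistics: ANOVA/Dunnett's, or Kruskal-Wallis/Dunn's for unequal variance.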

[8] = tested on: spleen; experiment: Spleen phenotyping by flow cytometry after 28-day dermal exposure; format: in vivo, B6C3F1 mice; settings: 28 days
How it was run: as §2

[9] = tested on: liver (caudate); experiment: Liver gene expression; format: in vivo, B6C3F1 mice; settings: dermal, 28 days
How it was run: as §3

O=C(O)C(F)(F)C(F)(F)C(F)(F)C(F)(F)C(F)(F)C(F)(F)F [PFHpA, Perfluoroheptanoic acid]
Liver: Hypertrophy, centrilobular, hepatocyte, Mild (incidence) ([1]; 1.25%): 0 | Liver: Hypertrophy, centrilobular, hepatocyte, Minimal (incidence) ([1]; 1.25%): 3/5 and 3 | Liver: Hypertrophy, centrilobular, hepatocyte, Mild (incidence) ([1]; 2.5%): 0 | Liver: Hypertrophy, centrilobular, hepatocyte, Minimal (incidence) ([1]; 2.5%): 5/5 and 5 | Liver: Hypertrophy, centrilobular, hepatocyte, Mild (incidence) ([1]; 5%): 3/5 and 3 | Liver: Hypertrophy, centrilobular, hepatocyte, Minimal (incidence) ([1]; 5%): 2/5 and 2 | serum ALKP ([2]; 1.25–5%, linear regression p < 0.05, not significant via ANOVA): significant linear regression increase | serum glucose, increase compared to vehicle control ([2]; 5%): 30% | serum urea nitrogen (BUN), decrease ([2]; 5%): 30% | serum alanine aminotransferase (ALT) ([2]; any concentration, data not shown): No change | body weight or overt signs of toxicity ([3]; 1.25–5%): no changes | thymus weights (% body weight) ([3]; 2.5%, not dose dependent): significantly increased | Liver weight (% body weight), increase vs vehicle-treated mice ([3]; 5%): 18% | kidney weights (% body weight) ([3]; 5%): significantly increased | dLN B-cells cell number ([4]; 1.25%): 5.40 ± 0.44 × 10^5 | dLN B-cells frequency ([4]; 1.25%): 13.44 ± 1.00% | dLN CD4^+ cell number ([4]; 1.25%): 1.77 ± 0.17 × 10^6 | dLN CD4^+ frequency ([4]; 1.25%): 43.44 ± 1.00% | dLN CD8^+ cell number ([4]; 1.25%): 11.50 ± 0.97 × 10^5 | dLN CD8^+ frequency ([4]; 1.25%): 28.26 ± 0.62% | dLN CD11b+ cell number ([4]; 1.25%): 3.18 ± 0.81 × 10^4 | dLN CD11b+ frequency ([4]; 1.25%): 0.74 ± 0.16% | dLN CD86 B-cells ([4]; 1.25%): 851.20 ± 55.68 MFI | dLN CD86 DCs ([4]; 1.25%): 22.90 ± 1.99 MFI x 10^2 | dLN Dendritic Cells cell number ([4]; 1.25%): 15.60 ± 6.03 × 10^4 | dLN Dendritic Cells frequency ([4]; 1.25%): 4.23 ± 1.95% | dLN Eosinophils cell number ([4]; 1.25%): 7.53 ± 1.81 × 10^2 | dLN MHCII B-cells ([4]; 1.25%): 33.30 ± 3.62 MFI × 10^2 | dLN NK cell number ([4]; 1.25%): 1.84 ± 0.21 × 10^4 | dLN NK frequency ([4]; 1.25%): 0.45 ± 0.03 % | dLN Neutrophils cell number ([4]; 1.25%): 8.55 ± 1.38 × 10^2 | dLN Total Cellularity ([4]; 1.25%): 4.05 ± 0.31 × 10^6 | dLN B-cells cell number ([4]; 2.5%): 8.69 ± 0.16 × 10^5 | dLN B-cells frequency ([4]; 2.5%): 14.86 ± 0.84% | dLN CD4^+ cell number ([4]; 2.5%): 2.47 ± 0.44 × 10^6 | dLN CD4^+ frequency ([4]; 2.5%): 41.54 ± 0.58% | dLN CD8^+ cell number ([4]; 2.5%): 17.20 ± 3.10 × 10^5 | dLN CD8^+ frequency ([4]; 2.5%): 28.6 ± 0.62% | dLN CD11b+ cell number ([4]; 2.5%): 6.87 ± 1.47 × 10^4 | dLN CD11b+ frequency ([4]; 2.5%): 1.09 ± 0.09% | dLN CD86 B-cells ([4]; 2.5%): 908.40 ± 44.09 MFI | dLN CD86 DCs ([4]; 2.5%): 25.10 ± 0.72 MFI x 10^2 | dLN Dendritic Cells cell number ([4]; 2.5%): 9.50 ± 1.42 × 10^4 | dLN Dendritic Cells frequency ([4]; 2.5%): 1.70 ± 0.17% | dLN Eosinophils cell number ([4]; 2.5%): 20.40 ± 3.85 × 10^2 | dLN MHCII B-cells ([4]; 2.5%): 44.30 ± 4.02 MFI × 10^2 | dLN NK cell number ([4]; 2.5%): 3.23 ± 0.68 × 10^4 | dLN NK frequency ([4]; 2.5%): 0.53 ± 0.03% | dLN Neutrophils cell number ([4]; 2.5%): 9.51 ± 1.88 × 10^2 | dLN Total Cellularity ([4]; 2.5%): 5.97 ± 1.06 × 10^6 | dLN B-cells cell number ([4]; 5%): 11.50 ± 1.39 × 10^5 | dLN B-cells frequency ([4]; 5%): 14.70 ± 0.13% | dLN CD4^+ cell number ([4]; 5%): 3.03 ± 0.31 × 10^6 | dLN CD4^+ frequency ([4]; 5%): 39.24 ± 0.83 % | dLN CD8^+ cell number ([4]; 5%): 22.10 ± 2.59 × 10^5 | dLN CD8^+ frequency ([4]; 5%): 28.36 ± 0.20% | dLN CD11b+ cell number ([4]; 5%): 13.40 ± 1.96 × 10^4 | dLN CD11b+ frequency ([4]; 5%): 1.69 ± 0.10 % | dLN CD86 B-cells ([4]; 5%): 879.80 ± 40.32 MFI | dLN CD86 DCs ([4]; 5%): 28.50 ± 0.78 MFI x 10^2 | dLN Dendritic Cells cell number ([4]; 5%): 18.20 ± 3.38 × 10^4 | dLN Dendritic Cells frequency ([4]; 5%): 2.28 ± 0.20% | dLN Eosinophils cell number ([4]; 5%): 22.80 ± 6.04 × 10^2 | dLN MHCII B-cells ([4]; 5%): 43.10 ± 1.85 MFI × 10^2 | dLN MHCII DCs ([4]; 5%): 58.90 ± 2.65 MFI × IQ^2 | dLN NK cell number ([4]; 5%): 4.78 ± 0.67 × 10^4 | dLN NK frequency ([4]; 5%): 0.61 ± 0.04% | dLN Total Cellularity ([4]; 5%): 7.78 ± 0.90 × 10^6 | PFAS serum concentration vs vehicle [5]: significant increase | microscopic observations in the kidney or the spleen [6]: No PFPeA, PFHxA, or PFHpA-related microscopic observations | skin PPARα gene expression ([7]; 1.25–5%): no significant decrease | skin Pparδ gene expression ([7]; 1.25–5%): no changes | skin Flg gene expression ([7]; 2.5%): increased | skin Krt10 gene expression ([7]; 2.5%): increased | skin Pparγ gene expression ([7]; 2.5%): decreased | skin Flg gene expression ([7]; 5%): increased | skin Krt10 gene expression ([7]; 5%): increased | skin Lor gene expression ([7]; 5%): increased | skin Pparγ gene expression ([7]; 5%): decreased | skin S100a8 gene expression, increase ([7]; 5%): 6.7 fold | skin Serpine1 gene expression, increase ([7]; 5%): 1.7 fold | skin Tslp gene expression, increase ([7]; 5%): 5.1 fold | spleen MFI of CD86 on B-cells ([8]; 1.25%): increase | spleen frequency of CD8^+ T-cells ([8]; 1.25%): significant decrease | spleen frequency of eosinophils ([8]; 1.25%): significant decrease | spleen MFI of CD86 on B-cells ([8]; 2.5%): increase | spleen MFI of MHCII on B-cells ([8]; 2.5%): increase | spleen MFI of CD86 on B-cells ([8]; 5%): increase | spleen MFI of MHCII on B-cells ([8]; 5%): increase | spleen NK cell frequency ([8]; 5%): increase | spleen frequency of B-cells ([8]; 5%): significant decrease | spleen frequency of total DCs ([8]; 5%): increase | spleen number of NK cells ([8]; 5%): increase | liver Pparγ expression ([9]; 1.25%): increasing | liver Pparδ expression ([9]; 1.25%): decreasing | liver Cd36 gene expression, increase ([9]; 2.5%): 4 fold | liver Lpl gene expression, increase ([9]; 2.5%): 2.2 fold | liver Pparδ expression ([9]; 2.5%): decreasing | liver Acox1 gene expression ([9]; 5%): increase | liver Cd36 gene expression, increase ([9]; 5%): 4.8 fold | liver Lpl gene expression, increase ([9]; 5%): 2.3 fold | liver Pltp gene expression ([9]; 5%): increase | liver Pparδ expression ([9]; 5%): decreasing
